Test results taken from ChEMBL document CHEMBL4364285 (J Med Chem, 2019).
Calls of active or inactive are those of the source. The rule behind the calls is not given here.

How the values were obtained:
[1] = biological target: T1, Cereblon isoform 4 (Magnetospirillum gryphiswaldense, UniProt A4TVL0); experiment: Inhibition of MANT-uracil binding to wild-type Magnetospirillum gryphiswaldense CRBN isoform 4 by FRET assay
T1 sequence (A4TVL0 whole entry): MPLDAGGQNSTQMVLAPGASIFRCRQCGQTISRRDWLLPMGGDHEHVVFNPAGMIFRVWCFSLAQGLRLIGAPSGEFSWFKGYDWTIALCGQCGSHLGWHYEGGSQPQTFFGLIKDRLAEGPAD
In short: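 Wild-type MsCI4 FRET binding assay, following an earlier protocol. Compounds were dissolved in DMSO, or in water or bicarbonate buffer where soluble. Ki values were derived from the binding curves.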

[2] = biological target: Protein cereblon/Zinc finger protein Aiolos (Homo sapiens) (UniProt Q96SW2+Q9UKT9); experiment: Inhibition of CRBN-mediated IKFZ3 degradation in human OPM2 cells measured after 24 hrs by Western blot analysis; assay type: cell-based
Sequence of Protein cereblon/Zinc finger protein Aiolos (Homo sapiens) (Q96SW2 whole entry, looked up): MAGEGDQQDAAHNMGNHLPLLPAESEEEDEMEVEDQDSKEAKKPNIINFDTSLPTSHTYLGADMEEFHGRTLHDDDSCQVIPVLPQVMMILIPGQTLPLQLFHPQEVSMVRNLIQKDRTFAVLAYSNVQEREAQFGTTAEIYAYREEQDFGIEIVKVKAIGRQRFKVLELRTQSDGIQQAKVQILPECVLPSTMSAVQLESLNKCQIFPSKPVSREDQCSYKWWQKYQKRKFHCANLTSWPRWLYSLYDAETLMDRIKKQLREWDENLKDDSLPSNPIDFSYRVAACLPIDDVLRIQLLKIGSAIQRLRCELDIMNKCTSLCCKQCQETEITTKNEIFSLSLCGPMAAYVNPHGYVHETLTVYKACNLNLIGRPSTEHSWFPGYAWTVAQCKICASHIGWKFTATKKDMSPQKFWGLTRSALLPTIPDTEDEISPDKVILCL
Sequence of Protein cereblon/Zinc finger protein Aiolos (Homo sapiens) (Q9UKT9 whole entry, looked up): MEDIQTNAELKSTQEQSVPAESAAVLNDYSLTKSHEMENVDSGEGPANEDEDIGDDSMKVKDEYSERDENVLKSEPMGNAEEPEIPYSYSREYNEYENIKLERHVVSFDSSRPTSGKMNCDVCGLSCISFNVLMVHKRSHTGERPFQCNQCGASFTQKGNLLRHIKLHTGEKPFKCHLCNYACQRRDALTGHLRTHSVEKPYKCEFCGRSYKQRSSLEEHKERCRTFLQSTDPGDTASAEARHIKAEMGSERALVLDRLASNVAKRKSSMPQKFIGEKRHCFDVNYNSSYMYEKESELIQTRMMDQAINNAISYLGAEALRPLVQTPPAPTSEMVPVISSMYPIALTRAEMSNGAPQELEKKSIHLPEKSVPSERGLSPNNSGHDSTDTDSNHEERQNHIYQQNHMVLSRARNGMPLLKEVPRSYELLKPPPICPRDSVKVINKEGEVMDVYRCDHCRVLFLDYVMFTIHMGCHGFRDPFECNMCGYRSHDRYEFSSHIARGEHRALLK

[3] = Solubility of the compound in bicarbonate buffer; assay type: physicochemical
[4] = Solubility of the compound in water; assay type: physicochemical; conditions: buffer
[5] = Terminal elimination half life in healthy human at 50 to 400 mg, po at pH 7.4; assay type: ADME, organism-based; conditions: in vivo, read-out: beta t1/2
[6] = tested on: THP-1; experiment: Inhibition of TPA-induced TNFalpha production in human THP1 cells at 3 uM by ELISA relative to control; assay type: functional

Structure (SMILES)	Ki [1] [µM]	inhibition [2]	other results
O=C1CC(NC(=O)c2sc3ccccc3c2Cl)C(=O)N1 (stereo unspecified)	> 40	inactive	
O=C1CCC(NC(=O)OC[C@@H]2CCCN2)C(=O)N1 (stereo partly specified)	45	inactive	
O=C1CCC(N2C(=O)c3cccc([N+](=O)[O-])c3C2=O)C(=O)N1 (stereo unspecified)	> 40	inactive	
CC(C)=CC(=O)NC1CC(=O)NC1=O (stereo unspecified)	> 40	inactive	
O=C1CC(N2C(=O)c3ccc([N+](=O)[O-])cc3C2=O)C(=O)N1 (stereo unspecified)	11	inactive	
O=C1CC(NC(=O)OC[C@@H]2CCCN2)C(=O)N1 (stereo partly specified)		inactive	
Nc1cccc2c1C(=O)N(C1CCC(=O)NC1=O)C2=O (stereo unspecified) [POMALIDOMIDE]	0.8		
O=C1CC(NC(=O)OCc2ccccc2)C(=O)N1 (stereo unspecified)	4		
Nc1cccc2c1CN(C1CCC(=O)NC1=O)C2=O (stereo unspecified) [LENALIDOMIDE]	3.1		
Nc1cccc2c1C(=O)N(C1CC(=O)NC1=O)C2=O (stereo unspecified)	> 40		
O=C(O)CCC(=O)NCc1ccc(COC(=O)NC2CCC(=O)NC2=O)cc1 (stereo unspecified)	36	inactive	solubility [3]: > 200 mM
O=C1CC(N2C(=O)c3cccc([N+](=O)[O-])c3C2=O)C(=O)N1 (stereo unspecified)	> 40	inactive	
O=C1CC(NC(=O)c2sc3cccc(Cl)c3c2Cl)C(=O)N1 (stereo unspecified)	20	inactive	
NCc1ccc(COC(=O)NC2CC(=O)NC2=O)cc1.O=C(O)C(F)(F)F (stereo unspecified)	12	inactive	solubility [4]: Soluble
NC[C@H]1CC[C@@H](COC(=O)NC2CC(=O)NC2=O)CC1.O=C(O)C(F)(F)F (stereo partly specified)		inactive	solubility [4]: Soluble
O=C1CCC(N2C(=O)c3ccc([N+](=O)[O-])cc3C2=O)C(=O)N1 (stereo unspecified)	9	inactive	
NC[C@H]1CC[C@@H](COC(=O)NC2CCC(=O)NC2=O)CC1.O=C(O)C(F)(F)F (stereo partly specified)		inactive	solubility [4]: Soluble
O=C(O)CCC(=O)NCc1ccc(COC(=O)NC2CC(=O)NC2=O)cc1 (stereo unspecified)	12	inactive	solubility [3]: > 200 mM
O=C1CCC(N2C(=O)c3ccccc3C2=O)C(=O)N1 (stereo unspecified) [THALIDOMIDE]			half-life [5]: 5.5 to 7.3 h
O=C(/C=C/c1ccccc1)NC1CC(=O)NC1=O (stereo unspecified)	20		
O=C1CC(NC(=O)c2cc([N+](=O)[O-])cc([N+](=O)[O-])c2)C(=O)N1 (stereo unspecified)	> 99	inactive	
O=C1CCC(NC(=O)c2ccccc2C(=O)O)C(=O)N1 (stereo unspecified)			inhibition at 3 µM [6]: 80%
O=C1CC(NC(=O)Cc2ccccc2)C(=O)N1 (stereo unspecified)	> 40	inactive	
